We go through twelve compounds from ChEMBL document CHEMBL2424616, “Synthesis and antimicrobial activity of novel 5-(1-adamantyl)-2-aminomethyl-4-substituted-1,2,4-triazoline-3-thiones” (2013).

Converted amounts (≈) assume the structure as drawn. Some results are limits rather than exact numbers.

The subject of assay [1] is Micrococcus luteus. In words: Antibacterial activity against Micrococcus luteus IFO 3232 after 24 hrs by two fold dilution method. It is filed as functional.
Assay [2] relates to Staphylococcus aureus. In words: Antibacterial activity against Staphylococcus aureus IFO 3060 assessed as growth inhibition at 100 ug/disc after 24 hrs by agar disc-diffusion method. It is filed as functional. The essentials: (§1)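 Agar disc-diffusion on Mueller-Hinton agar. Sterile 8 mm filter-paper discs carrying 100 µg of agent were laid on the seeded agar. Plates were incubated at 37 °C, and growth-inhibition zone diameters were read after 24 h for bacteria.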

Assay [3] has as its system Bacillus subtilis. In words: Antibacterial activity against Bacillus subtilis IFO 3007 after 24 hrs by two fold dilution method. Format: functional.
Assay [4] has as its system Staphylococcus aureus. In words: Antibacterial activity against Staphylococcus aureus IFO 3060 after 24 hrs by two fold dilution method. It is filed as functional.
Assay [5] deals with Micrococcus luteus. In words: Antibacterial activity against Micrococcus luteus IFO 3232 assessed as growth inhibition at 100 ug/disc after 24 hrs by agar disc-diffusion method. Format: functional. The essentials:
as §1
In general terms: In agar diffusion tests the substance spreads into inoculated agar from a disc or well.

The test system of assay [6] is Escherichia coli. The conditions noted are these: IFO 3301, 100 ug/disc.
In assay [7] the test system is Pseudomonas aeruginosa. In words: Antibacterial activity against Pseudomonas aeruginosa IFO 3448 assessed as growth inhibition at 100 ug/disc after 24 hrs by agar disc-diffusion method. Format: functional. The essentials: as §1
Assay [8] concerns Pseudomonas aeruginosa. In words: Antibacterial activity against Pseudomonas aeruginosa IFO 3448 after 24 hrs by two fold dilution method. Format: functional.
Assay [9] has as its system Bacillus subtilis. In words: Antibacterial activity against Bacillus subtilis IFO 3007 assessed as growth inhibition at 100 ug/disc after 24 hrs by agar disc-diffusion method. Format: functional. The essentials: as §1
Assay [10] concerns Micrococcus luteus. In words: Antibacterial activity against Micrococcus luteus IFO 3232 assessed as growth inhibition at 200 ug/disc after 24 hrs by agar disc-diffusion method. It is filed as functional. The settings on record: IFO 3232, 24 h, read-out: DIZ.
Assay [11] has as its system Pseudomonas aeruginosa. In words: Antibacterial activity against Pseudomonas aeruginosa IFO 3448 assessed as growth inhibition at 200 ug/disc after 24 hrs by agar disc-diffusion method. Format: functional. The conditions noted are these: IFO 3448, 24 h, read-out: DIZ.
Assay [12] concerns Bacillus subtilis. In words: Antibacterial activity against Bacillus subtilis IFO 3007 assessed as growth inhibition at 200 ug/disc after 24 hrs by agar disc-diffusion method. Format: functional. The settings on record: IFO 3007, 24 h, read-out: DIZ.
Assay [13] relates to Staphylococcus aureus. In words: Antibacterial activity against Staphylococcus aureus IFO 3060 assessed as growth inhibition at 200 ug/disc after 24 hrs by agar disc-diffusion method. It is filed as functional. The conditions noted are these: IFO 3060, 24 h, read-out: DIZ.
Assay [14] concerns Escherichia coli. In words: Antibacterial activity against Escherichia coli IFO 3301 assessed as growth inhibition at 200 ug/disc after 24 hrs by agar disc-diffusion method. Format: functional. The settings on record: IFO 3301, 24 h, read-out: DIZ.
In assay [15] the test system is Candida albicans. In words: Antifungal activity against Candida albicans IFO 0583 assessed as growth inhibition at 200 ug/disc after 48 hrs by agar disc-diffusion method. It is filed as functional. The conditions noted are these: IFO 0583, 48 h, read-out: DIZ.
Assay [16] concerns Escherichia coli. In words: microbe, parasite or virus in culture. The settings on record: IFO 3301, 24 h, read-out: DIZ.
In assay [17] the test system is Escherichia coli. In words: microbe, parasite or virus in culture. The settings on record: IFO 3301, 24 h.
The subject of assay [18] is Candida albicans. In words: Antifungal activity against Candida albicans IFO 0583 after 24 hrs by two fold dilution method. It is filed as functional. The conditions noted are these: IFO 0583, 24 h.
Assay [19] concerns Candida albicans. In words: Antifungal activity against Candida albicans IFO 0583 assessed as growth inhibition at 100 ug/disc after 48 hrs by agar disc-diffusion method. The conditions noted are these: IFO 0583, 48 h, read-out: DIZ. It is filed as functional.

As for GENTAMICIN, the MIC was 2 µg/mL against Micrococcus luteus [1], 2 µg/mL against Bacillus subtilis [3], 2 µg/mL in the assay with Staphylococcus aureus [4] and 1 µg/mL against Pseudomonas aeruginosa [8]. For the same compound, the inhibition zone (IZ) was 26 mm in the assay with Staphylococcus aureus [2], 18 mm with Micrococcus luteus [5], 19 mm in the assay with Pseudomonas aeruginosa [7] and 25 mm with Bacillus subtilis [9]. This compound showed an IZ in the assay on Escherichia coli [6] of 20 mm.

Turning to `CCN1CCN(Cn2nc(C34CC5CC(CC(C5)C3)C4)n(/N=C/c3ccc(O)cc3)c2=S)CC1`, the MIC against Micrococcus luteus [1] (IFO 3232, 24 h) stood at 2 µg/mL (≈ 4.16 µM); against Bacillus subtilis [3] (IFO 3007, 24 h), 1 µg/mL (≈ 2.08 µM); with Staphylococcus aureus [4] (IFO 3060, 24 h), 1 µg/mL (≈ 2.08 µM). The zone of inhibition at 200 µg/disc with Micrococcus luteus [10] was 25 mm; in the assay with Pseudomonas aeruginosa [11] it was 13 mm; in the assay with Bacillus subtilis [12], 29 mm; in the assay with Staphylococcus aureus [13], 30 mm; in the assay with Escherichia coli [14], 17 mm; in the assay with Candida albicans [15], under 10 mm.

With `CC1(C)S[C@@H]2[C@H](NC(=O)[C@H](N)c3ccccc3)C(=O)N2[C@H]1C(=O)O` [AMPICILLIN], the MIC against Micrococcus luteus [1] (IFO 3232, 24 h) stood at 2 µg/mL (≈ 5.72 µM); with Bacillus subtilis [3] (IFO 3007, 24 h), 0.5 µg/mL (≈ 1.43 µM); in the assay on Staphylococcus aureus [4] (IFO 3060, 24 h), 2 µg/mL (≈ 5.72 µM); with Pseudomonas aeruginosa [8] (IFO 3448, 24 h) it was 2 µg/mL (≈ 5.72 µM). Moreover, the zone of inhibition at 100 µg/disc in the assay with Staphylococcus aureus [2] (IFO 3060, 24 h, read-out: DIZ) is 23 mm; with Micrococcus luteus [5] (IFO 3232, 24 h, read-out: DIZ), 19 mm; in the assay with Escherichia coli [16], 17 mm; in the assay on Pseudomonas aeruginosa [7] (IFO 3448, 24 h, read-out: DIZ) it was 16 mm; with Bacillus subtilis [9] (IFO 3007, 24 h, read-out: DIZ), 21 mm.

As to `Cn1c(C23CC4CC(CC(C4)C2)C3)nn(CN2CCN(c3cccc(C(F)(F)F)c3)CC2)c1=S`, the MIC in the assay on Micrococcus luteus [1] (IFO 3232, 24 h) is 4 µg/mL (≈ 8.14 µM); against Bacillus subtilis [3] (IFO 3007, 24 h), 0.5 µg/mL (≈ 1.02 µM); in the assay on Staphylococcus aureus [4] (IFO 3060, 24 h) it was 0.5 µg/mL (≈ 1.02 µM); in the assay on Escherichia coli [17], 16 µg/mL (≈ 32.5 µM); in the assay with Pseudomonas aeruginosa [8] (IFO 3448, 24 h) it was 8 µg/mL (≈ 16.3 µM). Moreover, the zone of inhibition at 200 µg/disc in the assay with Micrococcus luteus [10] is 28 mm; in the assay with Pseudomonas aeruginosa [11], 21 mm; with Bacillus subtilis [12], 33 mm; with Staphylococcus aureus [13] it was 30 mm; in the assay on Escherichia coli [14], 19 mm; in the assay on Candida albicans [15], under 10 mm.

As to `Oc1ccccc1/C=N/n1c(C23CC4CC(CC(C4)C2)C3)nn(CN2CCN(c3ccccc3)CC2)c1=S`, the MIC was 16 µg/mL (≈ 30.3 µM) with Micrococcus luteus [1] (IFO 3232, 24 h); 4 µg/mL (≈ 7.57 µM) in the assay on Bacillus subtilis [3] (IFO 3007, 24 h); 8 µg/mL (≈ 15.1 µM) in the assay with Staphylococcus aureus [4] (IFO 3060, 24 h). In addition, the zone of inhibition at 200 µg/disc with Micrococcus luteus [10] is 18 mm; in the assay with Pseudomonas aeruginosa [11], 12 mm; in the assay with Bacillus subtilis [12], 25 mm; in the assay on Staphylococcus aureus [13], 22 mm; in the assay on Escherichia coli [14], 14 mm; with Candida albicans [15] it was under 10 mm.

Take `FC(F)(F)c1ccc(NCn2nc(C34CC5CC(CC(C5)C3)C4)n(-c3ccc(Cl)cc3)c2=S)cc1`: the MIC against Micrococcus luteus [1] (IFO 3232, 24 h) was 16 µg/mL (≈ 30.8 µM); in the assay with Bacillus subtilis [3] (IFO 3007, 24 h) it was 8 µg/mL (≈ 15.4 µM). The zone of inhibition at 200 µg/disc was 18 mm with Micrococcus luteus [10]; 11 mm with Pseudomonas aeruginosa [11]; 22 mm in the assay with Bacillus subtilis [12]; 16 mm in the assay with Staphylococcus aureus [13]; 14 mm in the assay with Escherichia coli [14]; under 10 mm in the assay with Candida albicans [15].

Turning to `COc1ccccc1N1CCN(Cn2nc(C34CC5CC(CC(C5)C3)C4)n(C)c2=S)CC1`, the MIC worked out at 16 µg/mL (≈ 35.3 µM) in the assay on Micrococcus luteus [1] (IFO 3232, 24 h); 4 µg/mL (≈ 8.82 µM) against Bacillus subtilis [3] (IFO 3007, 24 h); 4 µg/mL (≈ 8.82 µM) with Staphylococcus aureus [4] (IFO 3060, 24 h). The zone of inhibition at 200 µg/disc in the assay on Micrococcus luteus [10] is 19 mm; in the assay on Pseudomonas aeruginosa [11], under 10 mm; with Bacillus subtilis [12], 20 mm; in the assay with Staphylococcus aureus [13] it was 22 mm; with Escherichia coli [14] it was 11 mm; in the assay on Candida albicans [15], under 10 mm.

The compound `Clc1ccccc1C(c1ccccc1)(c1ccccc1)n1ccnc1` [CLOTRIMAZOLE] came in with an MIC in the assay on Candida albicans [18] of 2 µg/mL (≈ 5.8 µM). Besides, the zone of inhibition at 100 µg/disc with Candida albicans [19] came out at 21 mm.

As to `CCN1CCN(Cn2nc(C34CC5CC(CC(C5)C3)C4)n(/N=C/c3ccccc3O)c2=S)CC1`, the MIC is 2 µg/mL (≈ 4.16 µM) against Micrococcus luteus [1] (IFO 3232, 24 h); 0.5 µg/mL (≈ 1.04 µM) in the assay on Bacillus subtilis [3] (IFO 3007, 24 h); 1 µg/mL (≈ 2.08 µM) in the assay on Staphylococcus aureus [4] (IFO 3060, 24 h). Also, the zone of inhibition at 200 µg/disc with Micrococcus luteus [10] was 24 mm; with Pseudomonas aeruginosa [11] it was 11 mm; in the assay on Bacillus subtilis [12] it was 30 mm; in the assay with Staphylococcus aureus [13] it was 26 mm; in the assay with Escherichia coli [14] it was 16 mm; in the assay on Candida albicans [15] it was under 10 mm.

For the compound `COc1ccccc1N1CCN(Cn2nc(C34CC5CC(CC(C5)C3)C4)n(/N=C/c3ccccc3O)c2=S)CC1`, the MIC with Micrococcus luteus [1] (IFO 3232, 24 h) was found to be 2 µg/mL (≈ 3.58 µM); in the assay with Bacillus subtilis [3] (IFO 3007, 24 h), 0.5 µg/mL (≈ 0.895 µM); in the assay on Staphylococcus aureus [4] (IFO 3060, 24 h), 0.5 µg/mL (≈ 0.895 µM); with Escherichia coli [17] it was 8 µg/mL (≈ 14.3 µM). The zone of inhibition at 200 µg/disc in the assay on Micrococcus luteus [10] was 25 mm; in the assay with Pseudomonas aeruginosa [11], 12 mm; in the assay with Bacillus subtilis [12], 33 mm; with Staphylococcus aureus [13] it was 28 mm; in the assay with Escherichia coli [14], 18 mm; in the assay with Candida albicans [15], under 10 mm.

Regarding `Oc1ccc(/C=N/n2c(C34CC5CC(CC(C5)C3)C4)nn(CN3CCN(c4ccccc4)CC3)c2=S)cc1`, the MIC in the assay with Micrococcus luteus [1] (IFO 3232, 24 h) worked out at 16 µg/mL (≈ 30.3 µM); against Bacillus subtilis [3] (IFO 3007, 24 h), 4 µg/mL (≈ 7.57 µM); against Staphylococcus aureus [4] (IFO 3060, 24 h) it was 4 µg/mL (≈ 7.57 µM). The zone of inhibition at 200 µg/disc with Micrococcus luteus [10] is 19 mm; with Pseudomonas aeruginosa [11] it was under 10 mm; with Bacillus subtilis [12], 22 mm; in the assay with Staphylococcus aureus [13], 22 mm; in the assay on Escherichia coli [14], 16 mm; in the assay with Candida albicans [15], under 10 mm.

As for `COc1ccccc1N1CCN(Cn2nc(C34CC5CC(CC(C5)C3)C4)n(/N=C/c3ccc(O)cc3)c2=S)CC1`, the MIC stood at 16 µg/mL (≈ 28.6 µM) with Micrococcus luteus [1] (IFO 3232, 24 h); 1 µg/mL (≈ 1.79 µM) against Bacillus subtilis [3] (IFO 3007, 24 h); 1 µg/mL (≈ 1.79 µM) with Staphylococcus aureus [4] (IFO 3060, 24 h). For the same compound, the zone of inhibition at 200 µg/disc in the assay with Micrococcus luteus [10] was 18 mm; with Pseudomonas aeruginosa [11], 14 mm; in the assay with Bacillus subtilis [12], 29 mm; in the assay with Staphylococcus aureus [13], 30 mm; with Escherichia coli [14], 16 mm; with Candida albicans [15], under 10 mm.
